Laboratory results: ChEMBL document CHEMBL1124260, “Synthesis and antitumor activity of quaternary ellipticine glycosides, a series of novel and highly active antitumor agents” (1988)

Legend:
Mus musculus [1] = assay: Inhibition of sc implanted syngeneic colon 38 carcinoma by ip administration at 5 mg/kg on 1, 3, 5, 7, 9 days measured as inhibition ratio; assay type: functional; conditions: route subcutaneous
In short: (§1)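 Tumor homogenate (70 mg) implanted into the axillary region of female BDF1 mice. Drug dissolved in 0.9% NaCl and diluted with saline just before use, then given ip on days 1, 3, 5, 7 and 9. Tumor length and width were measured by caliper on day 20 after inoculation and converted to estimated weight. Result reported as treated vs control tumor weight, T/C %.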

Mus musculus [2] = assay: Effect on ip implanted syngeneic B16 melanoma by ip administration for 9 days at 2.5 mg/kg was measured as increase in mean life span; conditions: 216 h
Mus musculus [3] = assay: Antitumor activity against ip implanted syngeneic P388 leukemia in mouse after ip administration of 5 mg/kg for 5 days expressed as increase in mean life span; assay type: functional; conditions: 120 h, route intraperitoneal
In short: (§2)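 Saline-dissolved drug was given ip daily for 5 consecutive days, beginning 24 h post-transplant. ILS % was calculated from treated vs control mean survival time over an 80-day observation period.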

Mus musculus [4] = assay: Antitumor activity against ip implanted L1210 leukemia in mouse after ip administration of 5 mg/kg for 5 days expressed as increase in mean life span; assay type: functional; conditions: Mus musculus, L1210, ip, 120 h, route intraperitoneal
In short: (§3)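 Drug was dissolved in 0.9% NaCl, diluted just before use and given ip once daily for 5 consecutive days, starting 24 h after transplant. ILS % = mean survival time of treated vs control mice, observed for 80 days.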

Mus musculus [5] = assay: Antitumor activity against ip implanted P388 leukemia in mouse after ip administration of 20 mg/kg for 5 days expressed as increase in mean life span; assay type: functional; conditions: 120 h, route intraperitoneal; in short: as §2
Mus musculus [6] = assay: Effect on ip implanted EAC by ip administration for 5 days at 5 mg/kg was measured as increase in mean life span; assay type: functional; conditions: 120 h, route intraperitoneal
In short: (§4)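 Drug in 0.9% NaCl was given ip for 5 consecutive days from 24 h after inoculation. ILS % came from treated vs control mean survival time, followed for 80 days.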

Mus musculus [7] = assay: Antitumor activity against ip implanted L1210 leukemia in mouse after iv administration of 16 mg/kg for 5 days expressed as increase in mean life span; conditions: 120 h
Mus musculus [8] = assay: Number of survivors out of 6 ip implanted P388 leukemia in mouse after iv administration of 16 mg/kg after 80 days
Mus musculus [9] = assay: Number of survivors out of 6 ip implanted EAC leukemia mouse tested after 80 days at 20 mg/kg; assay type: functional; conditions: route intraperitoneal
In short: (§5)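 Drug dissolved and diluted in saline just before use, given ip for 5 consecutive days starting 24 h after implant. Six mice per dose. Survivors counted at 80 days; ILS % taken from mean survival time of treated vs control mice.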

Mus musculus [10] = assay: Inhibition of sc implanted syngeneic colon 38 carcinoma by ip administration at 20 mg/kg on 1, 3, 5, 7, 9 days measured as inhibition ratio; assay type: functional; conditions: route subcutaneous; in short: as §1
Mus musculus [11] = assay: Antitumor activity against ip implanted L1210 leukemia in mouse after ip administration of 30 mg/kg for 5 days expressed as increase in mean life span; assay type: functional; conditions: Mus musculus, L1210, ip, 120 h, route intraperitoneal; in short: as §3
Mus musculus [12] = assay: Antitumor activity against ip implanted P388 leukemia in mouse after ip administration of 10 mg/kg for 5 days expressed as increase in mean life span; assay type: functional; conditions: 120 h, route intraperitoneal; in short: as §2
Mus musculus [13] = assay: Antitumor activity against ip implanted L1210 leukemia in mouse after ip administration of 1.25 mg/kg for 5 days expressed as increase in mean life span; assay type: functional; conditions: 120 h, route intraperitoneal; in short: as §3
Mus musculus [14] = assay: Effect on ip implanted syngeneic B16 melanoma by ip administration of 20 mg/kg for 9 days measured as increase in mean life span; conditions: 216 h
Mus musculus [15] = assay: Antitumor activity against ip implanted P388 leukemia in mouse after iv administration of 8 mg/kg for 5 days expressed as increase in mean life span; conditions: 120 h
Mus musculus [16] = assay: Number of survivors out of 6 ip implanted P388 leukemia in mouse after ip administration of 10 mg/kg after 80 days; assay type: functional; conditions: route intraperitoneal
In short: (§6)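 P388 leukemia, 10^6 ascitic cells implanted ip in female BDF1 mice. Drug in saline given ip for 5 consecutive days from 24 h after transplant. Groups of six per dose level. Survivors/total recorded at the 80-day end of observation; ILS % from treated/control mean survival time.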

Mus musculus [17] = assay: Number of survivors out of 6 ip implanted EAC leukemia mouse tested after 80 days at 40 mg/kg; assay type: functional; conditions: route intraperitoneal; in short: as §5
Mus musculus [18] = assay: Antitumor activity against ip implanted L1210 leukemia in mouse after ip administration of 20 mg/kg for 5 days expressed as increase in mean life span; assay type: functional; conditions: 120 h, route intraperitoneal; in short: as §3
Mus musculus [19] = assay: Effect on ip implanted sarcoma 180 by ip administration for 5 days at 20 mg/kg was measured as increase in mean life span; assay type: functional; conditions: Sarcoma-180, ip, 120 h, route intraperitoneal
In short: (§7)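 Saline-dissolved drug was dosed ip daily for 5 consecutive days starting 24 h later. Readout was ILS % (mean survival time of treated vs control) over an 80-day observation.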

Mus musculus [20] = assay: Antitumor activity against ip implanted P388 leukemia in mouse after ip administration of 40 mg/kg for 5 days expressed as increase in mean life span; assay type: functional; conditions: 120 h, route intraperitoneal; in short: as §2
Mus musculus [21] = assay: Antitumor activity against ip implanted P388 leukemia in mouse after ip administration of 5 mg/kg for 5 days expressed as increase in mean life span; assay type: functional; conditions: 120 h, route intraperitoneal; in short: as §2
Mus musculus [22] = assay: Number of survivors out of 6 ip implanted P388 leukemia in mouse after ip administration of 20 mg/kg after 80 days; assay type: functional; conditions: route intraperitoneal; in short: as §6
Mus musculus [23] = assay: Antitumor activity against ip implanted L1210 leukemia in mouse after iv administration of 8 mg/kg for 5 days expressed as increase in mean life span; conditions: 120 h
Mus musculus [24] = assay: Effect on ip implanted syngeneic B16 melanoma by ip administration for 9 days at 5 mg/kg was measured as increase in mean life span; conditions: 216 h
Mus musculus [25] = assay: Antitumor activity against ip implanted L1210 leukemia in mouse after ip administration of 40 mg/kg for 5 days expressed as increase in mean life span; assay type: functional; conditions: 120 h, route intraperitoneal; in short: as §3
Mus musculus [26] = assay: Number of survivors out of 6 ip implanted P388 leukemia in mouse after ip administration of 5 mg/kg after 80 days; assay type: functional; conditions: route intraperitoneal; in short: as §6
Mus musculus [27] = assay: Number of survivors out of 6 ip implanted EAC leukemia mouse tested after 80 days at 10 mg/kg; assay type: functional; conditions: route intraperitoneal; in short: as §5
Mus musculus [28] = assay: Number of survivors out of 6 ip implanted sarcoma 180 leukemia mouse tested after 80 days at 40 mg/kg; assay type: functional; conditions: route intraperitoneal; in short: as §5
Mus musculus [29] = assay: Number of survivors out of 6 ip implanted L1210 leukemia mouse, tested after 80 days at 30 mg/kg; assay type: functional; conditions: route intraperitoneal
In short: (§8)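 Female BDF1 mice implanted ip with ascitic fluid holding 10^5 L1210 cells. Saline-dissolved drug given ip daily on days 1-5, starting 24 h after implant. Six mice per dose group, followed 80 days. Survivors/total counted at day 80; ILS % from mean survival time vs controls.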

Mus musculus [30] = assay: Number of survivors out of 6 ip implanted L1210 leukemia in mouse after ip administration of 10 mg/kg after 80 days; assay type: functional; conditions: route intraperitoneal; in short: as §8
Mus musculus [31] = assay: Antitumor activity against ip implanted P388 leukemia in mouse after iv administration of 16 mg/kg for 5 days expressed as increase in mean life span; conditions: 120 h
Mus musculus [32] = assay: Antitumor activity against ip implanted P388 leukemia in mouse after ip administration of 1.25 mg/kg for 5 days expressed as increase in mean life span; assay type: functional; conditions: 120 h, route intraperitoneal; in short: as §2
Mus musculus [33] = assay: Effect on ip implanted sarcoma 180 by ip administration for 5 days at 10 mg/kg was measured as increase in mean life span; assay type: functional; conditions: Sarcoma-180, ip, 120 h, route intraperitoneal; in short: as §7
Mus musculus [34] = assay: Effect on ip implanted sarcoma 180 by ip administration for 5 days at 40 mg/kg was measured as increase in mean life span; assay type: functional; conditions: Sarcoma-180, ip, 120 h, route intraperitoneal; in short: as §7
Mus musculus [35] = assay: Number of survivors out of 6 ip implanted L1210 leukemia in mouse after ip administration of 20 mg/kg after 80 days; assay type: functional; conditions: route intraperitoneal; in short: as §8
Mus musculus [36] = assay: Effect on ip implanted EAC by ip administration for 5 days at 20 mg/kg was measured as increase in mean life span; assay type: functional; conditions: 120 h, route intraperitoneal; in short: as §4
Mus musculus [37] = assay: Effect on ip implanted EAC by ip administration for 5 days at 40 mg/kg was measured as increase in mean life span; assay type: functional; conditions: 120 h, route intraperitoneal; in short: as §4
Mus musculus [38] = assay: Antitumor activity against ip implanted L1210 leukemia in mouse after ip administration of 10 mg/kg for 5 days expressed as increase in mean life span; assay type: functional; conditions: Mus musculus, L1210, ip, 120 h, route intraperitoneal; in short: as §3
Mus musculus [39] = assay: Effect on ip implanted syngeneic B16 melanoma by ip administration for 9 days at 10 mg/kg was measured as increase in mean life span; conditions: 216 h
Mus musculus [40] = assay: Effect on ip implanted EAC by ip administration for 5 days at 10 mg/kg was measured as increase in mean life span; assay type: functional; conditions: 120 h, route intraperitoneal; in short: as §4
Mus musculus [41] = assay: Inhibition of sc implanted syngeneic colon 38 carcinoma by ip administration at 30 mg/kg on 1, 3, 5, 7, 9 days measured as inhibition ratio; assay type: functional; conditions: route intraperitoneal; in short: as §1

Structure (SMILES): CC(=O)[O-].Cc1c2cc[n+](C)cc2c(C)c2c1[nH]c1ccc(O)cc12 [ELLIPTINIUM ACETATE]
- T/C (Mus musculus [1]): 38%
- ILS at 2.5 mg/kg (Mus musculus [2]): 35%
- ILS at 5 mg/kg (Mus musculus [3]): 90%
- ILS at 5 mg/kg (Mus musculus [4]): 48%

Structure (SMILES): Cc1c2cc[n+]([C@@H]3O[C@H](CO)[C@H](O)[C@H]3O)cc2c(C)c2c1[nH]c1ccc(O)cc12.[Cl-]
- ILS at 20 mg/kg (Mus musculus [5]): > 628%
- ILS at 5 mg/kg (Mus musculus [6]): 125%
- ILS at 16 mg/kg (Mus musculus [7]): 168%
- Cures (Mus musculus [8]): 2
- Cures (Mus musculus [9]): 3
- T/C (Mus musculus [10]): 36%
- ILS at 30 mg/kg (Mus musculus [11]): > 682%
- ILS at 10 mg/kg (Mus musculus [12]): > 376%
- ILS at 1.25 mg/kg (Mus musculus [13]): 55%
- ILS at 20 mg/kg (Mus musculus [14]): 52%
- ILS at 8 mg/kg (Mus musculus [15]): 122%
- Cures (Mus musculus [16]): 2
- Cures (Mus musculus [17]): 5
- ILS at 20 mg/kg (Mus musculus [18]): > 244%
- ILS at 20 mg/kg (Mus musculus [19]): > 318%
- ILS at 40 mg/kg (Mus musculus [20]): 112%
- ILS at 5 mg/kg (Mus musculus [21]): > 418%
- Cures (Mus musculus [22]): 5
- ILS at 2.5 mg/kg (Mus musculus [2]): 38%
- ILS at 8 mg/kg (Mus musculus [23]): 102%
- ILS at 5 mg/kg (Mus musculus [24]): 42%
- ILS at 40 mg/kg (Mus musculus [25]): 59%
- Cures (Mus musculus [26]): 3
- Cures (Mus musculus [27]): 2
- Cures (Mus musculus [28]): 2
- Cures (Mus musculus [29]): 4
- Cures (Mus musculus [30]): 1
- ILS at 16 mg/kg (Mus musculus [31]): > 417%
- ILS at 1.25 mg/kg (Mus musculus [32]): 110%
- ILS at 10 mg/kg (Mus musculus [33]): 69%
- ILS at 5 mg/kg (Mus musculus [4]): 73%
- ILS at 40 mg/kg (Mus musculus [34]): > 335%
- Cures (Mus musculus [35]): 1
- ILS at 20 mg/kg (Mus musculus [36]): > 380%
- ILS at 40 mg/kg (Mus musculus [37]): > 501%
- ILS at 10 mg/kg (Mus musculus [38]): > 272%
- ILS at 10 mg/kg (Mus musculus [39]): 64%
- ILS at 10 mg/kg (Mus musculus [40]): > 318%
- T/C (Mus musculus [41]): 2%
